# Experimental data from ChEMBL document CHEMBL1649230, “Aryl rhodanines specifically inhibit staphylococcal and enterococcal biofilm formation” (Antimicrob Agents Chemother, 2009).
# Tested on: Staphylococcus aureus
# Experiment: Antimicrobial activity against Staphylococcus aureus ATCC 35556 by M7-A7 method
# Format: functional
# Outline: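 Planktonic MIC by CLSI M7-A7 broth microdilution. Twofold compound dilutions made in DMSO at 50× final concentration and added to plates before inoculation; 2% DMSO final.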
compound,measurement,value
O=C(N[C@H](CO)[C@H](O)c1ccc([N+](=O)[O-])cc1)C(Cl)Cl [CHLORAMPHENICOL],MIC,1 µg/mL
